We go through 8 compounds from ChEMBL document CHEMBL1821614, “Synthesis and biological evaluation of novel Mannich bases of 2-arylimidazo[2,1-b]benzothiazoles as potential anti-cancer agents” (Eur J Med Chem, 2011).

pIC50: −log10 of the molar value. Calls of active or inactive are those of the source. The calls are words filed in the database; no cut-off is given here.

Broadly, the pIC50 is the negative decadic logarithm of the IC50, by convention in mol/L. A high value points to a small IC50.

Assay [1] concerns HepG2. Briefly: Induction of cell cycle arrest in human HepG2 assessed as accumulation at G2/M-phase at 4 uM after 24 hrs by propidium iodide staining based FACS analysis. Format: functional. The procedure, abridged: (§1)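 HepG2 cells were seeded at 5 × 10^5 per 60 mm dish and grown 24 h. Compound was added at 4 µM for a further 24 h. Cells were harvested with trypsin-EDTA, fixed in ice-cold 70% ethanol 30 min at 4 °C and treated with RNase A 30 min at 37 °C. They were stained with propidium iodide/citrate/Triton X-100 solution and phase distribution was read by flow cytometry.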
(In general: A flow cytometer gives signals particle by particle.)

Assay [2] relates to HeLa. The assay is described as follows: Cytotoxicity against human HeLa cells after 24 hrs by MTT assay. Type of assay: functional, cell-based. In outline: (§2)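 Cells were grown in DMEM with 10% FCS, penicillin and streptomycin at 37 °C under 5% CO2. They were seeded at 10,000 cells/well, left overnight, then treated 24 h. Medium was replaced with fresh medium, MTT was added and plates were held 2 h at 37 °C. Absorbance was read at 570 nm. Single-point runs used 4 µM. Data come from three independent experiments as mean ± S.D.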
A general note: Tetrazolium assays rely on reduction of a dye to a coloured formazan, in cell work by metabolically active cells.

In assay [3] the test system is MCF7. Briefly: Selectivity ratio of IC50 for human HEK cells to IC50 for human MCF7 cells. The procedure, abridged: (§3)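 Selectivity index was calculated as the MTT IC50 in normal HEK cells divided by the IC50 in the given cancer line.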
The test system of assay [4] is HepG2. Briefly: Selectivity ratio of IC50 for human HEK cells to IC50 for human HepG2 cells. In outline:
as §3

Assay [5] relates to HepG2. The assay is described as follows: Induction of cell cycle arrest in human HepG2 assessed as accumulation at G0/G1-phase at 4 uM after 24 hrs by propidium iodide staining based FACS analysis. Type of assay: functional. The procedure, abridged: as §1
For assay [6], the system named is MCF7. The assay is described as follows: Cytotoxicity against human MCF7 cells at 4 uM after 24 hrs by MTT assay. Type of assay: functional, cell-based. In outline:
as §2

Assay [7] has as its system HepG2. The assay is described as follows: Induction of cell cycle arrest in human HepG2 assessed as accumulation at S-phase at 4 uM after 24 hrs by propidium iodide staining based FACS analysis. Type of assay: functional. In outline: as §1
The test system of assay [8] is HepG2. The assay is described as follows: Cytotoxicity against human HepG2 cells after 24 hrs by MTT assay. Type of assay: functional, cell-based. As to conditions: HepG2, 24 h. In outline:
as §2

Assay [9] can be described thus: Cytotoxicity against human HEK cells after 24 hrs by MTT assay. Format: cell-based. As to conditions: HEK293, 24 h.
In assay [10] the test system is HeLa. The assay is described as follows: Cytotoxicity against human HeLa cells at 4 uM after 24 hrs by MTT assay. Format: functional, cell-based. In outline:
as §2

In assay [11] the test system is HeLa. The assay is described as follows: Selectivity ratio of IC50 for human HEK cells to IC50 for human HeLa cells. In outline: as §3
Assay [12] concerns MCF7. The assay is described as follows: Cytotoxicity against human MCF7 cells after 24 hrs by MTT assay. Format: functional, cell-based. As to conditions: MCF7, 24 h. In outline: as §2
Assay [13] has as its system HepG2. Briefly: Cytotoxicity against human HepG2 cells at 4 uM after 24 hrs by MTT assay. Format: functional, cell-based. The procedure, abridged:
as §2

In assay [14] the test system is HepG2. The assay is described as follows: Down regulation of c-jun protein in human HepG2 cells at 4 uM after 24 hrs by Western blot analysis. Type of assay: functional, cell-based. The procedure, abridged: (§4)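 HepG2 cells exposed 24 h to compounds at 4 µM, with an untreated control and a YM-201627 reference. Lysates were resolved at 50 µg protein per lane on 12% SDS-PAGE and transferred to PVDF. Membranes were blocked 2 h at RT in TBST with 5% blocking powder, probed with primary antibody at 4 °C overnight and then HRP secondary (1:2000) 1 h at RT. Detection by chemiluminescence, with β-actin as loading control.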
A general note: Immunoblotting shows a protein as a band on a membrane.

The subject of assay [15] is HepG2. Briefly: Down regulation of PKCalpha protein in human HepG2 cells at 4 uM after 24 hrs by Western blot analysis. Type of assay: functional, cell-based. In outline:
as §4

For assay [16], the system named is HepG2. The assay is described as follows: Induction of apoptosis in human HepG2 cells assessed as caspase3 activation at 4 uM by fluorimetric analysis. Format: functional, cell-based. In outline:
(§5)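 HepG2 cells were treated with compound at 4 µM, with an untreated control. Lysates were mixed with 2× reaction buffer containing DTT, caspase-3 substrate was added and the mix was incubated 1 h at 37 °C. Fluorescence was read at ex 400/em 505 nm and expressed as activity relative to the untreated control.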

Assay [17] has as its system HepG2. The assay is described as follows: Down regulation of phosphorylated JNK protein in human HepG2 cells at 4 uM after 24 hrs by Western blot analysis. Type of assay: functional, cell-based. In outline: as §4
In assay [18] the test system is HepG2. The assay is described as follows: Induction of cell cycle arrest at G2/M phase in human HepG2 cells assessed as down regulation of cyclin B1 at 4 uM after 24 hrs by Western blot analysis.
Assay [19] concerns HepG2. Briefly: Induction of apoptosis in human HepG2 cells assessed as caspase3 activation at 4 uM by fluorimetric analysis relative to control. Format: functional. In outline: as §5
Assay [20] relates to HepG2. Briefly: Antiproliferative activity against human HepG2 cells assessed as down regulation of NF-kappaB protein at 4 uM after 24 hrs by Western blot analysis. Format: functional, cell-based. In outline:
as §4

The test system of assay [21] is HepG2. The assay is described as follows: Upregulation of Chk2 protein in human HepG2 cells at 4 uM after 24 hrs by Western blot analysis. Format: functional, cell-based. In outline: as §4
The subject of assay [22] is HepG2. The assay is described as follows: Down regulation of p38 MPAK protein in human HepG2 cells at 4 uM after 24 hrs by Western blot analysis. Type of assay: functional, cell-based. The procedure, abridged:
as §4

The subject of assay [23] is HepG2. Briefly: Down regulation of […] protein in human HepG2 cells at 4 uM after 24 hrs by Western blot analysis. Format: functional, cell-based. In outline:
as §4

`CCN(CC)CCOc1cccc(-c2cn3c(n2)sc2ccccc23)c1.Cl.Cl`: the Activity is recorded as 22.43% in [1], 64.19% in [5] and 13.37% in assay [7]. Also, the negative logarithm of the IC50 (pIC50) in assay [2] was 5.37; in [8], 5.69; in assay [9] it was 4.76; in assay [12], 5.44. Further, the “Ratio IC50” value worked out at 4.87 in assay [3], 8.663 in [4] and 4.069 in [11]. The outcome in assay [6], in assay [10] and in assay [13] was Active.
Consider `Cc1ccc2c(c1)sc1nc(-c3ccccc3)c(CN3CCOCC3)n12`, for which the Activity in assay [1] is 20.9%; in assay [5], 70.89%; in [7], 8.2%. The pIC50 in assay [2] is 5.12; in assay [8], 5.48; in assay [9], 4.72; in assay [12], 5.42. Moreover, the Ratio IC50 in [3] was 5; in assay [4] it was 5.78; in assay [11] it was 2.5. Besides, the result in assay [6], in assay [10] and in [13] was Active.
`CCOc1ccc2c(c1)sc1nc(-c3ccccc3)c(CN3CCN(c4ccccn4)CC3)n12`: the outcome in assay [14], in assay [15], in assay [16], in assay [17], in assay [18] and in assay [6] was Active. Further, the outcome in assay [20], in assay [21], in [10], in [22], in assay [13] and in assay [23] was Active. The Activity is recorded as 31.33% in assay [1], 55.24% in assay [5] and 13.42% in assay [7]. Also, the negative-log IC50 (pIC50) in assay [2] was 5.36; in [8] it was 5.55; in assay [9], 4.80; in assay [12], 5.35. The “Ratio IC50” value in assay [3] was determined as 3.59; in [4], 5.63; in [11] it was 3.67. The “fold change (FC)” value in assay [19] was determined as 2.
In the case of `c1ccc(-c2nc3sc4ccccc4n3c2CN2CCCC2)cc1`, the Activity was 29.27% in [1], 60.2% in [5] and 10.52% in assay [7]. The negative-log IC50 (pIC50) in assay [2] was 5.33; in assay [8] it was 5.52; in [9], 4.73; in assay [12] it was 5.41. Besides, the Ratio IC50 stood at 4.78 in [3], 6.15 in [4] and 3.98 in [11]. The outcome in assay [6], in assay [10] and in assay [13] was Active.
With `Cc1ccc2c(c1)sc1nc(-c3ccccc3)c(CN3CCCC3)n12`, the results for the Activity in assay [1], in assay [5] and in [7] were 18.95%, 73.97% and 7.13%, respectively. The negative-log IC50 (pIC50) in [2] was 5.09; in [8] it was 5.44; in [9], 4.76; in assay [12], 5.42. Moreover, the Ratio IC50 in [3] turned out to be 4.6; in assay [4], 4.86; in [11] it was 2.163. Besides, the result in assay [6], in assay [10] and in [13] was Active.
Consider `Clc1ccc(-c2nc3sc4ccccc4n3c2CN2CCCC2)cc1`, for which the Activity in assay [1] was 13.66%; in assay [5], 81.75%; in assay [7], 4.58%. Moreover, the negative logarithm of the IC50 (pIC50) was 5.36 in assay [2], 5.46 in assay [8], 4.67 in [9] and 5.39 in [12]. Also, the Ratio IC50 came out at 5.2 in assay [3], 6.12 in assay [4] and 4.89 in assay [11]. Moreover, the result in assay [6], in assay [10] and in [13] was Active.
As to `CCOc1ccc2c(c1)sc1nc(-c3ccccc3)c(CN3CCCC3)n12`, the Activity in assay [1] was found to be 27.23%; in [5], 60.12%; in assay [7] it was 12.64%. In addition, the pIC50 in assay [2] is 5.37; in [8], 5.42; in [9], 4.73; in [12], 5.42. Also, the Ratio IC50 in assay [4] turned out to be 5. The result in assay [6], in assay [10] and in [13] was Active.
Consider `CCOc1ccc2c(c1)sc1nc(-c3ccccc3)c(CN3CCOCC3)n12`, for which the results for the Activity in [1], in assay [5] and in assay [7] were 20.46%, 73.54% and 5.99%, respectively. The pIC50 was 5.23 in assay [2], 5.45 in assay [8], 4.68 in [9] and 5.38 in assay [12]. Besides, the Ratio IC50 in assay [3] was found to be 5; in assay [4], 5.97; in assay [11] it was 3.57. For the same compound, the result in assay [6], in assay [10] and in assay [13] was Active.
